In experiment [1] the test system is Mycobacterium tuberculosis. Nature of the experiment: Antimycobacterial activity against Mycobacterium tuberculosis by whole-cell assay. The format is functional.
For experiment [2], the target named is T1, 1-deoxy-D-xylulose 5-phosphate reductoisomerase (Mycobacterium tuberculosis, UniProt P9WNS1).
T1 sequence (P9WNS1 whole entry): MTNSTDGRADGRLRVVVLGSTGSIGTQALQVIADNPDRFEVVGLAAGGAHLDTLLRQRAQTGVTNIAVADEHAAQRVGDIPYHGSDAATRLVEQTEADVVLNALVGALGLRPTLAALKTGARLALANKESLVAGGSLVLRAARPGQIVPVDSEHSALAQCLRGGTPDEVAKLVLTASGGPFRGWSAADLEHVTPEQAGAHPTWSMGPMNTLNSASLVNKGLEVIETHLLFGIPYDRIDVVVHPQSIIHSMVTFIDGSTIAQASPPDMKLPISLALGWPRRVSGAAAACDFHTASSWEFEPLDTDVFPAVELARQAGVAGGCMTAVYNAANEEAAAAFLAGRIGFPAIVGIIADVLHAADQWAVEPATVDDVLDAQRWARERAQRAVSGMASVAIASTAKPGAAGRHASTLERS
The experiment can be described thus: Inhibition of Mycobacterium tuberculosis DXR assessed as reduction of 1-deoxy-D-xylulose 5-phosphate into 2-C-methyl-D-erythritol-4-phosphate measured for every 5 secs upto 500 secs by spectrophotometry analysis. The essentials: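 MtDXR in 50 mM HEPES-NaOH pH 7.5, 100 mM NaCl, 1.5 mM MnCl2, 0.2 mM NADPH and 0.2 mM DXP, started with DXP at 22 °C. A340 read every 5 s for 500 s. Six inhibitor concentrations spanning 0.01–1000. Initial-rate activities relative to the uninhibited reaction were fitted to a Hi/Lo four-parameter curve for IC50.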

In experiment [3] the target is T2, 1-deoxy-D-xylulose 5-phosphate reductoisomerase (Mycobacterium tuberculosis) (UniProt P9WNS1).
T2 sequence (whole entry): T1 sequence (P9WNS1 whole entry)
Nature of the experiment: Inhibition of Mycobacterium tuberculosis DXR assessed as reduction of 1-deoxy-D-xylulose 5-phosphate into 2-C-methyl-D-erythritol-4-phosphate at 100 uM measured for every 5 secs upto 500 secs by spectrophotometry analysis. The essentials: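 MtDXR reaction in 50 mM HEPES-NaOH pH 7.5, 100 mM NaCl, 1.5 mM MnCl2, 0.2 mM NADPH, 0.2 mM DXP and a single inhibitor concentration. Started by adding DXP and run at 22 °C. NADPH consumption read as A340 every 5 s for 500 s. Initial velocity from the linear slope gives % inhibition relative to the uninhibited reaction.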

By MIC is commonly meant the least concentration at which growth counts as inhibited. The low end stands for greater potency, the high end for weaker potency. What is called IC50 is the concentration that gives 50% inhibition. In general, inhibition refers to the change of the read-out against control, counted positive when it falls.

Values after ≈ are worked out from the molar mass of the structure shown. Bounds are passed on as bounds.

Molecule `O=P(O)(O)CCc1ccc(O)c(O)c1` registered a minimal inhibitory concentration (MIC) in experiment [1] above 512 µg/mL. Moreover, the IC50 in experiment [2] came out at 41 µM. In experiment [3], the inhibition was 78%. As for `CC(=O)N(O)CCCc1nnn[nH]1`, the inhibition in experiment [3] amounted to 0%. Molecule `O=c1cccc(CCP(=O)(O)O)n1O` yielded a minimal inhibitory concentration (MIC) in experiment [1] above 512 µg/mL. The half-inhibitory concentration (IC50) in experiment [2] worked out at 53 µM. The inhibition in experiment [3] was determined as 61%. Consider `CC(=O)N(O)CCc1c(C(=O)O)noc1C`, for which the MIC in experiment [1] was above 512 µg/mL. Further, the IC50 in experiment [2] amounted to 151 µM. In experiment [3], the inhibition amounted to 41%. `O=c1oc2cc(Br)cnc2n1CCCP(=O)(O)O`: the inhibition in experiment [3] came to 7%. As for `CC(=O)N(O)CCCS(=O)(=O)O`, the IC50 in experiment [2] is above 100 µM. Besides, the inhibition in experiment [3] was 36%. Take `CC(=O)N(O)CCC1NC(=O)NC1=O` (configuration not stated): the inhibition in experiment [3] came out at 13%. On to `O=c1oc2cccnc2n1CCCP(=O)(O)O`, for which the inhibition in experiment [3] is 11%.

For the molecule `O=C1N[C@H](CCP(=O)(O)O)CO1`, the inhibition in experiment [3] is 0%. Take `CC(=O)N(O)CCCC(=O)NS(C)(=O)=O`: the inhibition in experiment [3] was 29%. In the case of `O=C1NC(=O)C(CCP(=O)(O)O)N1` (configuration not stated), the inhibition in experiment [3] was 8%.

Take `CC(=O)N(O)CCCC(=O)O`: the inhibition in experiment [3] was determined as 0%. Same read-out and setting: under `CC(=O)N(O)CCCP(=O)(O)OCCc1ccccc1` stands 23%. For the molecule `O=c1oc2cc(-c3ccccc3)cnc2n1CCCP(=O)(O)O`, the minimal inhibitory concentration (MIC) in experiment [1] came out at 256 µg/mL (≈ 766 µM). Further, the inhibition in experiment [3] came to 11%.

The record behind these values is ChEMBL document CHEMBL1821696, “Substitution of the phosphonic acid and hydroxamic acid functionalities of the DXR inhibitor FR900098: an attempt to improve the activity against Mycobacterium tuberculosis” (Bioorg Med Chem Lett, 2011).
